Screens deposited in PubChem BioAssay by several laboratories.
Shown are actives, neighbours in structure and some others; about 2% of the full set was active somewhere.
HIF act: HIF pathway transcriptional activation. U2OS HRE-luciferase reporter, luminescence; normalized: DMSO 0%, desferrioxamine 100%. activation, % at 7.5 µM (by protocol). actives 0.32% (n = 300,000);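 active = mean activation of at least 10% of the iron chelator positive control signal, with at least half of replicates also reaching 10%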
LMP1 NFkB inh: inhibitors of Epstein-Barr LMP1-induced NF-kappaB reporter | actives 0.69% (n = 350,000) | inhibition, % at 12.5 µM | AID 504558 | LMP1-induced NF-kappaB luciferase reporter cells, luminescence; in the data active = inhibition above about 41%
NR2E3 ag-1: agonists of human nuclear receptor NR2E3. Q9Y5X4. inhibition of corepressor binding, % at 4.78 µM. GST-NR2E3/biotin-RetCOR TR-FRET, 1536-well. actives 0.12% (n = 320,000);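 active = percent inhibition above the cutoff of mean plus 3 SD of all tested compounds, set per screening campaign, cut at about 20% in these data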
Target sequence (Q9Y5X4 whole entry, looked up): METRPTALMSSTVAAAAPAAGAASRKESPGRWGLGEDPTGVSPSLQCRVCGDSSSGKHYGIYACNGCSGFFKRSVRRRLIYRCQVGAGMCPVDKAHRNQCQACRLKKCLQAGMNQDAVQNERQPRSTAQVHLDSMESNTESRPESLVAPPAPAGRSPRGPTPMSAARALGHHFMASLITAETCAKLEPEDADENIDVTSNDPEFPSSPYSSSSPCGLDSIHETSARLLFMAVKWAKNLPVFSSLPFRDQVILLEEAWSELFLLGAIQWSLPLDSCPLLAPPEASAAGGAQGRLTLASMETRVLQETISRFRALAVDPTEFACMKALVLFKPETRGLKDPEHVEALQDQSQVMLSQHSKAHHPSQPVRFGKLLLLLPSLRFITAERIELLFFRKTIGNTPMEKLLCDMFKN
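System: GST-NR2E3 and biotin-RetCOR proteins; probe or stimulus: 7 nM biotin-RetCOR; doses: compound at 4.8 µM, single dose; schedule: Compound–protein incubation for 5 h at 4 °C; detection: time-resolved FRET; read-out: percent inhibition; controls: biotin wells as high control, 0.6% DMSO wells as low control; format: 1536-well plates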
NR2E3 ag-2: agonists of human NR2E3 nuclear receptor; inhibition of corepressor binding, % at 3.98 µM; actives 0.35% (n = 360,000); Q9Y5X4; CHO-S Gal4-NCOR/VP16-NR2E3 two-hybrid, luciferase;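 active = inhibition above the mean of all tested compounds plus 3 SD, cut at about 70% in these data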;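 note: higher means lower luciferase signal from less NR2E3 corepressor binding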
TROY NFkB inh: inhibitors of TROY-dependent NF-kB signaling; actives 0.98% (n = 360,000); AID 1347056; inhibition, % at 10 µM; Q293 LMP1-TROYcd NF-kB luciferase reporter, 4 h;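 active = compounds whose plate-normalised and pattern-corrected inhibition of the luciferase reporter signal at the single screening dose is 50% or more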
A number is an active result; – = inactive; · = not tested or not shown; ! = a repeat was not active.

SMILES | HIF act | LMP1 NFkB inh | NR2E3 ag-1 | NR2E3 ag-2 | TROY NFkB inh
CN1CCN(c2ccc(S(C)(=O)=O)cc2[N+](=O)[O-])CC1 | – | – | – | – | –
COc1ccc(C(c2nnnn2C2CCCC2)N2CCC3(CC2)C(=O)NCN3c2ccccc2)cc1 (configuration not stated) | · | · | · | – | 56
COC(=O)C1=C(c2cccc(OCc3ccccc3)c2)C[C@@H]2CC[C@H]1N2C(=O)NCCOc1ccccc1 | · | – | – | – | –
COC(=O)N1Cc2ccccc2-n2nncc2C1 | · | – | · | – | –
CC1(CCCc2ccc(N(CCCl)CCCl)cc2)NC(=O)NC1=O (configuration not stated) | · | 48 | · | – | –
COC1C(O)C(C)OC(OC2C(Oc3cccc4c(O)c5c(=O)oc6ccc(C)c7c(=O)oc(c34)c5c67)OC(C)C(O)C2O)C1O (configuration not stated) | · | – | · | – | –
O=C(NN=Cc1ccc(N(CCCl)CCCl)cc1)c1cccnc1 | · | 47 | · | – | –
Oc1ccccc1Cl | · | – | · | – | –
Cc1cc([N+](=O)[O-])c(Cl)cc1NC(=O)C(C)C | – | – | – | – | –
CNc1ccc2oc(C[C@H]3O[C@@]4(CC[C@H]3C)O[C@H]([C@H](C)C(=O)c3ccc[nH]3)[C@H](C)C[C@H]4C)nc2c1C(=O)O | – | 70 | – | – | 53
CC(C)c1ccccc1OCC(=O)N1CCCN(C)CC1 | – | – | – | – | –
CC1(C(=O)O)CC12c1ccccc1-c1ccccc12 (configuration not stated) | · | 74 | · | – | –
N#Cc1c(Br)n(C2OC(CO)C(O)C2O)c2ncnc(N)c12 (configuration not stated) | · | – | · | – | –
O=C(NN=Cc1ccc(N(CCCl)CCCl)cc1)c1cccc([N+](=O)[O-])c1 | · | – | · | – | –
CC1(C)NC(=S)C(C)(C)N1N=O | · | – | · | – | –
CC1(C)CC2CCC(O)C2C(CCO)N1 (configuration not stated) | · | – | · | – | –
Cc1cccc(C)c1-n1nnnc1C(CCc1ccccc1)N1CCC2(CC1)C(=O)NCN2c1ccccc1 (configuration not stated) | · | · | · | – | 67
Cc1cccc(C)c1-n1nnnc1C(c1cccc2ccccc12)N1CCC2(CC1)C(=O)NCN2c1ccccc1 (configuration not stated) | · | · | · | – | –
O=C1CCCN1C(=O)c1cncc(Br)c1 | – | – | – | – | –
CN(C)Cc1c[nH]c2cc([N+](=O)[O-])ccc12 | · | – | · | – | –
O=c1[nH]c2ccccc2n1C1CCN(C(c2cc3ccccc3o2)c2nnnn2-c2ccc3c(c2)OCCO3)CC1 (configuration not stated) | · | · | · | – | 67
COc1ccc(C(c2nnnn2-c2ccc(OC)cc2)N2CCC(n3c(=O)[nH]c4ccccc43)CC2)cc1 (configuration not stated) | · | · | · | – | –
COc1cccc(C(c2nnnn2C(C)(C)C)N2CCC3(CC2)C(=O)NCN3c2ccccc2)c1OC (configuration not stated) | · | · | · | – | –
COc1ccc(-n2nnnc2C(c2cc3ccccc3o2)N2CCC(n3c(=O)[nH]c4ccccc43)CC2)cc1 (configuration not stated) | · | · | · | – | 68
Oc1ccc(O)c2c1C1(Cl)C(Cl)=C(Cl)C2(Cl)C1(Cl)Cl | · | – | · | – | 52
SMILES | HIF act | LMP1 NFkB inh | NR2E3 ag-1 | NR2E3 ag-2 | TROY NFkB inh
COC(=O)C1=C(c2cccc(OCc3ccccc3)c2)C[C@@H]2CC[C@H]1N2C(=O)NCc1cccc(C(F)(F)F)c1 | · | – | – | – | –
CC(C)CC(NC(=O)C1CCCCC1)C(=O)N1CCC2(CC1)OCCO2 (configuration not stated) | – | – | – | – | –
COc1cccc(C(c2nnnn2C2CCCCC2)N2CCC3(CC2)C(=O)NCN3c2ccccc2)c1OC (configuration not stated) | · | · | · | – | –
C/C=C1\NC(=O)[C@@H](NC(=O)[C@H](CCc2ccc(O)cc2)NC(=O)[C@H](C)NC(=O)[C@H](O)CO)[C@@H](C)OC(=O)[C@H](C(C)C)NC(=O)[C@H](Cc2ccc(O)cc2)N(C)C(=O)[C@H](Cc2ccccc2)N2C(=O)C(CC[C@H]2O)NC1=O (some centres not stated) | · | – | · | – | –
Cc1ncoc1C(=O)NCC1=C(c2ccc(S(C)(=O)=O)cc2)C[C@@H]2CC[C@H]1N2CCOc1ccccc1 | · | – | · | – | –
Clc1ccc(C(c2ccc(Cl)cc2)n2cc[n+](CC(OCc3ccc(Cl)cc3Cl)c3ccc(Cl)cc3Cl)c2)cc1 (configuration not stated) | · | – | – | – | 80
CN1CCCC2c3ccccc3CCC21 (configuration not stated) | · | – | · | – | –
CSCCC(c1nnnn1-c1c(C)cccc1C)N1CCC2(CC1)C(=O)NCN2c1ccccc1 (configuration not stated) | · | · | · | – | –
C=Cc1cc(OC)c2c(c1)c(=O)oc1c2cc(OC)c2c(O)ccc(C3OC(C)C(O)C(C)(O)C3O)c21 (configuration not stated) | · | 88 | · | – | –
C[N+](C)(C)CC1CCCC1=O (configuration not stated) | · | – | · | – | –
CNc1cc(Cl)c2nonc2c1[N+](=O)[O-] | – | – | · | – | 89
OCC1OC(n2cnc3cc(Cl)c(Cl)cc32)C(O)C1O (configuration not stated) | · | · | · | – | 54
CC(C)C[C@H](NC(=O)[C@@H]1CCCN1C(=O)[C@@H](N)Cc1ccc(O)cc1)C(=O)NCC(N)=O | – | 66 | – | – | –
Nc1cncc(C(=O)O)c1 | – | 61! | – | – | –
CCn1nc(-c2ccccc2)nc2c(=O)n(C)c(=O)nc1-2 | – | – | 41 | 89 | –
CCCCCCOc1ccc(CN2CCN(CCO)CC2)cc1 | – | – | – | – | 56
CC/C(=N\N1CCCCCC1)c1c(O)n(-c2ccc(C)cc2)c(=O)[nH]c1=O | 12 | – | – | – | –
CC12CC(=O)C3C(CCC4CC=CCC43C)C1CCC2=O (configuration not stated) | · | – | · | – | –
COC(=O)c1ccc(NC(=O)CSc2nc3ccc(N4C(=O)C5C6C=CC(C6)C5C4=O)cc3s2)cc1 (configuration not stated) | – | – | – | – | 57
COC[C@H]1OC(=O)c2coc3c2[C@@]1(C)C1=C(C3=O)[C@@H]2CCC(=O)[C@@]2(C)C[C@H]1OC(C)=O | · | – | · | – | –
CN1CCN(c2ccc([N+](=O)[O-])c3no[n+]([O-])c23)CC1 | – | 76 | – | – | –
CCCCOc1ccc(CN2CCN(CCO)CC2)cc1 | – | – | – | – | –
CCN1C[C@]2(C)CC[C@H](O)[C@]34C1[C@H](C[C@H]23)[C@@]1(O)C[C@H](OC)[C@H]2C[C@@H]4[C@@H]1C2O (some centres not stated) | · | 90 | – | – | –
